ChEMBL document CHEMBL5046323, “Discovery of Phospholipase D Inhibitors with Improved Drug-like Properties and Central Nervous System Penetrance” (ACS Med Chem Lett, 2022)
Converted amounts (≈) assume the structure as drawn.

Key:
[1] = Drug concentration in sc dosed C57BL/6 mouse liver measured after 15 mins by LC-FTICR-MS analysis; format: ADME, organism-based; settings: read-out: Ct
Procedure, shortened: (§1)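 Mice dosed subcutaneously at 10 mg/kg 15, 30 or 60 min before injection of 1-butanol-d10; tissues (liver, brain) collected 15 min after butanol injection for compound levels.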

[2] = Unbound brain concentration in sc dosed C57BL/6 mouse measured after 60 mins by LC-FTICR-MS analysis; format: ADME, organism-based; settings: in vivo, 1 h; procedure, shortened: as §1
[3] = Unbound brain concentration in sc dosed C57BL/6 mouse measured after 30 mins by LC-FTICR-MS analysis; format: ADME, organism-based; settings: in vivo, 0.5 h; procedure, shortened: as §1
[4] = Plasma protein binding in rat; format: ADME, cell-free
BCRP = experiment: Efflux ratio of apparent permeability from basolateral to apical side over apical to basolateral side in dog MDCK-BCRP cells; format: ADME, cell-based, Canis lupus familiaris
[5] = Clearance in iv dosed rat administered as cassette dose; format: ADME, organism-based; settings: in vivo
Procedure, shortened: (§2)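 Rat IV clearance from cassette dosing; unbound clearance calculated as CL/fu.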

[6] = Kinetic solubility of compound at pH 6.8; format: physicochemical; settings: buffer, read-out: Kinetic_solubility
Procedure, shortened: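 Kinetic solubility measured at pH 6.8.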

[7] = Plasma protein binding in sc dosed C57BL/6 mouse assessed as unbound fraction by LC-MS/MS analysis; format: ADME, organism-based; settings: in vivo
[8] = Microsomal stability in human liver microsomes assessed as intrinsic clearance; format: ADME, Microsome; settings: read-out: CLH
Procedure, shortened: (§3)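 Intrinsic clearance (CLint) determined in rat or human liver microsomes.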

[9] = Drug concentration in sc dosed C57BL/6 mouse brain measured after 15 mins by LC-FTICR-MS analysis; format: ADME, organism-based; settings: read-out: Ct; procedure, shortened: as §1
[10] = Unbound brain concentration in sc dosed C57BL/6 mouse measured after 15 mins by LC-FTICR-MS analysis; format: ADME, organism-based; settings: in vivo, 0.25 h; procedure, shortened: as §1
[11] = target: Voltage-gated inwardly rectifying potassium channel KCNH2 (Homo sapiens, UniProt Q12809); experiment: Inhibition of human ERG; format: toxicity
Cytochrome P450 2C9 = Cytochrome P450 2C9 (Homo sapiens, UniProt P11712); experiment: Inhibition of CYP2C9 (unknown origin); format: ADME
[12] = Drug concentration in sc dosed C57BL/6 mouse brain measured after 30 mins by LC-FTICR-MS analysis; format: ADME, organism-based; settings: read-out: Ct; procedure, shortened: as §1
MDR1 (P-gp) = experiment: Efflux ratio of apparent permeability from basolateral to apical side over apical to basolateral side in dog MDCK-MDR1 cells; format: ADME, cell-based, Canis lupus familiaris
Procedure, shortened: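 Efflux ratio calculated as Papp(B–A)/Papp(A–B) across MDR1-transfected MDCK monolayers.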

[13] = Unbound clearance in iv dosed rat administered as cassette dose; format: ADME, organism-based; settings: in vivo; procedure, shortened: as §2
[14] = Drug concentration in sc dosed C57BL/6 mouse liver measured after 30 mins by LC-FTICR-MS analysis; format: ADME, organism-based; settings: read-out: Ct; procedure, shortened: as §1
[15] = Unbound brain-to-plasma concentration ratio in rat; format: ADME; settings: read-out: K(p,uu,brain)
Procedure, shortened: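 Kpu,u is the ratio of free compound concentration in brain over free concentration in plasma at steady state, determined by rat infusion.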

[16] = Drug concentration in sc dosed C57BL/6 mouse brain measured after 60 mins by LC-FTICR-MS analysis; format: ADME, organism-based; settings: read-out: Ct; procedure, shortened: as §1
Cytochrome P450 3A4 = Cytochrome P450 3A4 (Homo sapiens, UniProt P08684); experiment: Inhibition of CYP3A4 (unknown origin); format: ADME
Cytochrome P450 2C19 = Cytochrome P450 2C19 (Homo sapiens, UniProt P33261); experiment: Inhibition of CYP2C19 (unknown origin); format: ADME
Cytochrome P450 1A2 = target: T1, Cytochrome P450 1A2 (Homo sapiens, UniProt P05177); experiment: Inhibition of CYP1A2 (unknown origin); format: ADME
T1 sequence (P05177 whole entry): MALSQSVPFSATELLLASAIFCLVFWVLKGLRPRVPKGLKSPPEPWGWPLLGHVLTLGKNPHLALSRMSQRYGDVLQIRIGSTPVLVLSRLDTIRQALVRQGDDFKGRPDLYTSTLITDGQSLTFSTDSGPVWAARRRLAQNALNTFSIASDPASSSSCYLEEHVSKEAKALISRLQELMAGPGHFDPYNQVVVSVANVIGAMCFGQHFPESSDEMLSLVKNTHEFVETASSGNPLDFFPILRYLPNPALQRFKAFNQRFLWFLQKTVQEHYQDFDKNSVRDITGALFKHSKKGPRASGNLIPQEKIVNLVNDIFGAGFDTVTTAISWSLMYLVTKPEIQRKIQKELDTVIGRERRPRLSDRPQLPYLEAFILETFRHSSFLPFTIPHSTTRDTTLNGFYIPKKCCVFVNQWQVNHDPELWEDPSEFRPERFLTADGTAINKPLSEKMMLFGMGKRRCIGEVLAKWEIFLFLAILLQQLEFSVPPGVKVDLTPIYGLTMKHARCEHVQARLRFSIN

[17] = Tmax in sc dosed C57BL/6 mouse by LC-MS/MS analysis; format: ADME, organism-based; settings: in vivo
Cytochrome P450 2B6 = target: T2, Cytochrome P450 2B6 (Homo sapiens, UniProt P20813); experiment: Inhibition of CYP2B6 (unknown origin); format: ADME
T2 sequence (P20813 whole entry): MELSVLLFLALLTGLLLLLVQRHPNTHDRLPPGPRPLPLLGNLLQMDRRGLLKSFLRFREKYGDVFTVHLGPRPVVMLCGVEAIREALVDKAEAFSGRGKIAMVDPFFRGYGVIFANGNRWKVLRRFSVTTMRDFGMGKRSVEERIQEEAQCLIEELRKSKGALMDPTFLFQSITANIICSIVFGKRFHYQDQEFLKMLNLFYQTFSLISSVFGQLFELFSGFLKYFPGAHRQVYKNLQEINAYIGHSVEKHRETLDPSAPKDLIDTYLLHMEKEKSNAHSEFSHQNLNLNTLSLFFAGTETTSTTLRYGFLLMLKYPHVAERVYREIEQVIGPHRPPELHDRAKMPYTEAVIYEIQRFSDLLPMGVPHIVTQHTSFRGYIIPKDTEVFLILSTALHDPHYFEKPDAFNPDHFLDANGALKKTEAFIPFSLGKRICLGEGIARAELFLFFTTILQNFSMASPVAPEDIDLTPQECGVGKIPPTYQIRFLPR

[18] = AUClast in sc dosed C57BL/6 mouse by LC-MS/MS analysis; format: ADME, organism-based; set-up: route subcutaneous, time 0 - last; settings: in vivo
Cytochrome P450 2D6 = Cytochrome P450 2D6 (Homo sapiens, UniProt P10635); experiment: Inhibition of CYP2D6 (unknown origin); format: ADME
[19] = Cmax in sc dosed C57BL/6 mouse by LC-MS/MS analysis; format: ADME, organism-based; set-up: route subcutaneous; settings: in vivo
Phospholipase D2 = Phospholipase D2 (Homo sapiens, UniProt O14939); experiment: Inhibition of PLD2 (unknown origin) expressed in human HEK cells by immunoprecipitation; format: cell-based
Procedure, shortened: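 PLD1 or PLD2 immunoprecipitated from HEK-293 cell lysates and captured on plate with an antibody (ELISA format); 08:0 phosphatidylcholine substrate; released choline detected by Amplex Red readout.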

[20] = Tmax in po dosed rat; format: ADME, organism-based; settings: in vivo
Procedure, shortened: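 Rat oral PK, average of two experiments with n = 3 rats each; formulation HPMC/Tween.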

[21] = Apparent permeability in dog MDCK cells with low MDR1 expression
[22] = Plasma protein binding in sc dosed C57BL/6 mouse by LC-MS/MS analysis; format: ADME, organism-based; settings: in vivo
[23] = Microsomal stability in rat liver microsomes assessed as intrinsic clearance; format: ADME, Microsome; settings: read-out: CLH; procedure, shortened: as §3
[24] = Drug concentration in sc dosed C57BL/6 mouse liver measured after 60 mins by LC-FTICR-MS analysis; format: ADME, organism-based; settings: read-out: Ct; procedure, shortened: as §1

Phospholipase D2, sequence (O14939 whole entry): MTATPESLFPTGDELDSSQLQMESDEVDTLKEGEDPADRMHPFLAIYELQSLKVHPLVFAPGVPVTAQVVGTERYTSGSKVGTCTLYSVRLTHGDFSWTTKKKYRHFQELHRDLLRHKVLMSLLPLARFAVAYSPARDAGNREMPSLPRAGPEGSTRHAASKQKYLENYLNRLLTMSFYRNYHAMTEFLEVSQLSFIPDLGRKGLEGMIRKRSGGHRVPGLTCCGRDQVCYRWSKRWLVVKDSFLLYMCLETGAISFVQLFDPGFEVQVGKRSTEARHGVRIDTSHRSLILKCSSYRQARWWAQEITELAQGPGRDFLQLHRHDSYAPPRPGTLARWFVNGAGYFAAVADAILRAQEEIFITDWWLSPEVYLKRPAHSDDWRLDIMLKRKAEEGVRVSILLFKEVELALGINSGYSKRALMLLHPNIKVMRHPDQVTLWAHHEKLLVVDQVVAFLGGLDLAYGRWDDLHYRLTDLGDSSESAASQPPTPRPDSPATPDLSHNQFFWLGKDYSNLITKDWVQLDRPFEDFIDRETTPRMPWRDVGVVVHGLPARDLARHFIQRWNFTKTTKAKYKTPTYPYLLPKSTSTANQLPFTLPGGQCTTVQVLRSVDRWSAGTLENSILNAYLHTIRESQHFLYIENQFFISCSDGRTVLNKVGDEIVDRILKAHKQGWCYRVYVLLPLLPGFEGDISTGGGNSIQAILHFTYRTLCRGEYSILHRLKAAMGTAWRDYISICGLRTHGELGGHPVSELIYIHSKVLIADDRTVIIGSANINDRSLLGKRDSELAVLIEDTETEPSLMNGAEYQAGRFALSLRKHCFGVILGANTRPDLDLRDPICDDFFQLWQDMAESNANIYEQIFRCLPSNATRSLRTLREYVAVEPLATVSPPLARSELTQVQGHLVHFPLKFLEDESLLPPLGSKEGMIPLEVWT
Cytochrome P450 2C19, sequence (P33261 whole entry): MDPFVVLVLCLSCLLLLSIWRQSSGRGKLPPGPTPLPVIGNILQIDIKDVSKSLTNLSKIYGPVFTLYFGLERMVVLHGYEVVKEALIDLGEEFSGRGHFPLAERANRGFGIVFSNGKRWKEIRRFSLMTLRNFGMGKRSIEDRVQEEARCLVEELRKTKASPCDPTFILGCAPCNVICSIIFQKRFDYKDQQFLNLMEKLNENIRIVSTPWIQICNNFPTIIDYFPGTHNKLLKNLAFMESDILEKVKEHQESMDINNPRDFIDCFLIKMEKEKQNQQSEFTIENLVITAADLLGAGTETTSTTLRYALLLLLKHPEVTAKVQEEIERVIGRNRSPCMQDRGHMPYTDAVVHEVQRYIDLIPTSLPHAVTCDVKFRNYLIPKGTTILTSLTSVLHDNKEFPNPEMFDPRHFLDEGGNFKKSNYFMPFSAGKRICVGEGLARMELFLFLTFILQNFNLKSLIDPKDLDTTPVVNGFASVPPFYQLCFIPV
Voltage-gated inwardly rectifying potassium channel KCNH2, sequence (Q12809 whole entry): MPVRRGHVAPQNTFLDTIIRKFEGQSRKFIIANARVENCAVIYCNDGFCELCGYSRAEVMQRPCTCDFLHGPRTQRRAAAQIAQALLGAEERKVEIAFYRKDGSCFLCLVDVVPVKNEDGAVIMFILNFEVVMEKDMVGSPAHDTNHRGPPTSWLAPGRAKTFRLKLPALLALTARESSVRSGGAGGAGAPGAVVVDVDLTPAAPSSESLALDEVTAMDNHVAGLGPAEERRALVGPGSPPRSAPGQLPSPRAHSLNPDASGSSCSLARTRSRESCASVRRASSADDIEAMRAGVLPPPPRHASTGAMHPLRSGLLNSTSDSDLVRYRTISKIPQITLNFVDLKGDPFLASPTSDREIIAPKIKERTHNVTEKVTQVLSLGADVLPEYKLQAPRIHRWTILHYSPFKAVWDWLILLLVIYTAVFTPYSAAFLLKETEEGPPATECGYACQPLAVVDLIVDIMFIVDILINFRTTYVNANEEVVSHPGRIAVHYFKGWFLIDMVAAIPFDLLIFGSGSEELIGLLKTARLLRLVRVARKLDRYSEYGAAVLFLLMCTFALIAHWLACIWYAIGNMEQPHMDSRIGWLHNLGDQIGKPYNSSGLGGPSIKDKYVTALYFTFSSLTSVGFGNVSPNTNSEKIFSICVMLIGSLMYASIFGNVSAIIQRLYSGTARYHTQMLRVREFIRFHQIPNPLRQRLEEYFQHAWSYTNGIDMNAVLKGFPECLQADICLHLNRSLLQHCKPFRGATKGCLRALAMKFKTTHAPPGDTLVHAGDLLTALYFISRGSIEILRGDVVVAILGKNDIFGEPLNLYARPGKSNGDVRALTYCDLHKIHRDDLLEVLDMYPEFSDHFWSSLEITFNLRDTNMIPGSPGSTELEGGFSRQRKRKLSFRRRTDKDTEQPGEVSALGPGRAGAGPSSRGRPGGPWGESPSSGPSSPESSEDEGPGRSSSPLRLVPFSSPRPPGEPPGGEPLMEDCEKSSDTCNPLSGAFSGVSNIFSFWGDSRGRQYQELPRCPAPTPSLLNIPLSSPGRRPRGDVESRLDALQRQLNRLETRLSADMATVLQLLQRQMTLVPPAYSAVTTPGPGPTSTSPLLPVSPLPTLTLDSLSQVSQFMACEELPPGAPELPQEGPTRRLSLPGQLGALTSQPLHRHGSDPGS
Cytochrome P450 2C9, sequence (P11712 whole entry): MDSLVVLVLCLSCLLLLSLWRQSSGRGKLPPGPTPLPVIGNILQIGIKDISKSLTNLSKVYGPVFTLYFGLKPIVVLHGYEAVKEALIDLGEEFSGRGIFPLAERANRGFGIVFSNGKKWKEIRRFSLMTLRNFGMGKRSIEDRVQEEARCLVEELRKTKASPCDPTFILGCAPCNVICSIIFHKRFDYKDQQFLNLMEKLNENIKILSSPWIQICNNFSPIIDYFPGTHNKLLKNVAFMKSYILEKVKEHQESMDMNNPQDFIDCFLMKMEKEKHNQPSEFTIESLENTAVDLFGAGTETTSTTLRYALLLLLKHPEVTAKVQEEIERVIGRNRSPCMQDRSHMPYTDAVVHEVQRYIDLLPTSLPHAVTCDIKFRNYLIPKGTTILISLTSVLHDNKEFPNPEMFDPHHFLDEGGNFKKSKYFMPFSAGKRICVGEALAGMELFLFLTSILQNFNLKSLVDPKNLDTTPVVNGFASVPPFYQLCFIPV
Cytochrome P450 2D6, sequence (P10635 whole entry): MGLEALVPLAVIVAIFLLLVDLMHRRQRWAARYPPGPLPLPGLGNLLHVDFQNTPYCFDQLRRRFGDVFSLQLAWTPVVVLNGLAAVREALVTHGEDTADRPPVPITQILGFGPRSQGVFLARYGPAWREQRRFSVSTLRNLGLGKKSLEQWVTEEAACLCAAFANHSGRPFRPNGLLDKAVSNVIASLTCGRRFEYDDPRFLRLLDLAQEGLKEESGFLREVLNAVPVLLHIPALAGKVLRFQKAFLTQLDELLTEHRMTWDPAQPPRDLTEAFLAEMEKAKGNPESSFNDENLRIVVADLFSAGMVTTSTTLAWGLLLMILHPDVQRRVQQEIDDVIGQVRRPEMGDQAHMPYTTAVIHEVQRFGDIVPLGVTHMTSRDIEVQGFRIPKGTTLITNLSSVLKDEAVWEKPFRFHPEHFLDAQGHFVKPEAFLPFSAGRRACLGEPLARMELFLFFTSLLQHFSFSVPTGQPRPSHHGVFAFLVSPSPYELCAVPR
Cytochrome P450 3A4, sequence (P08684 whole entry): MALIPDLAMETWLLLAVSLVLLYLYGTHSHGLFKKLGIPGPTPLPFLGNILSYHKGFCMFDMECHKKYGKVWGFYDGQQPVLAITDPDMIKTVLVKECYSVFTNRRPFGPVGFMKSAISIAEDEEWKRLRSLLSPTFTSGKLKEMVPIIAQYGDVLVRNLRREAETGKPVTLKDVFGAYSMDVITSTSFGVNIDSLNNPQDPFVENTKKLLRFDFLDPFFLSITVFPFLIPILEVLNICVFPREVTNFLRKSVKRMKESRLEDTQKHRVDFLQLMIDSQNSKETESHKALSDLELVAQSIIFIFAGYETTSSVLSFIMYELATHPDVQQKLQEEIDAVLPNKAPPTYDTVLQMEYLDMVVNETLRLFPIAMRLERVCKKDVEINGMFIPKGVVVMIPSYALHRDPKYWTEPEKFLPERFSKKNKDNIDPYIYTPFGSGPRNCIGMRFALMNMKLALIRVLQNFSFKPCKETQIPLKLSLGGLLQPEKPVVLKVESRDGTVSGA

Structure (SMILES): C[C@@H]1CN(C(=O)[C@H](C)N2CCC(n3c(=O)[nH]c4ccccc43)CC2)C[C@@H](C)N1
- concentration at 0.25 h [1]: 4550 ng/g
- Drug uptake(free) [2]: 53.2 nM
- Drug uptake(free) [3]: 49.5 nM
- PPB [4]: 36.3%
- efflux ratio (BCRP): 1.2
- clearance [5]: 28 mL/min/kg
- solubility kinetic [6]: 72.6 µg/mL (≈ 188 µM)
- Fu [7]: 17.5%
- CLint scaled [8]: 6 mL/min/kg
- concentration at 0.25 h [9]: 83.8 ng/g
- Drug uptake(free) [10]: 38.1 nM
- IC50 [11]: > 30 µM
- IC50 (Cytochrome P450 2C9): > 10 µM
- concentration at 0.5 h [12]: 109 ng/g
- efflux ratio (MDR1 (P-gp)): 9.2
- CL free [13]: 84 mL/min/kg
- concentration at 0.5 h [14]: 7160 ng/g
- Kp uu [15]: 0.8
- concentration at 1 h [16]: 117 ng/g
- IC50 (Cytochrome P450 3A4): > 10 µM
- IC50 (Cytochrome P450 2C19): > 10 µM
- IC50 (Cytochrome P450 1A2): > 10 µM
- Tmax [17]: 0.44 h
- IC50 (Cytochrome P450 2B6): > 10 µM
- AUC(0-t) [18]: 7990 ng·h/mL
- IC50 (Cytochrome P450 2D6): > 10 µM
- Cmax [19]: 2960 ng/mL
- IC50 (Phospholipase D2): 0.23 µM
- Tmax [20]: 3 h
- Papp [21]: 5.1 ×10⁻⁶ cm/s
- PPB [22]: 17.2%
- CLint scaled [23]: 64 mL/min/kg
- concentration at 1 h [24]: 7380 ng/g
